Molecules are shown by their SMILES. Calls of active or inactive are those of the source.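 How the source made its calls: active means EC50 for reversing nicotinamide-shortened yeast lifespan at or below a set limit; inactive means EC50 above that limit.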

This assay concerns S. cerevisiae DeaD BB579, nicotinamide rescue growth, OD615 48 h. Briefly: BB579 yeast growth restoration under nicotinamide – S. cerevisiae, yeast lifespan extension project, dose response (AID 809). The method in brief:
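System: S. cerevisiae DeaD strain BB579 / Medium: Glucose-containing restrictive synthetic medium (CSMM-D), shifted from galactose / Schedule: 4 h pre-incubation, 48 h exposure at 30 °C / Technique: optical density at 615 nm (absorbance) / Read-out: culture growth as lifespan proxy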
For the molecule `COC(=O)/C(=C/c1cn(C)c2ccccc12)[N+](=O)[O-]`, the EC50 (in general, the concentration at which the effect is half-maximal) is 2.24 µM.
The result for `O=C(c1cnn2c(C(F)F)cc(C3CC3)nc12)N1CCCC1` reads > 10 µM (inactive).
On to `Cn1nnnc1SCCNCC#Cc1ccccc1`, for which the EC50 is > 10 µM (inactive).
Regarding `O=C(O)c1c[nH]c(=S)n1-c1ccc(F)cc1`, the EC50 was > 10 µM (inactive).
With `Cc1cc(C=C2C(=O)N(C)C(=S)N(C)C2=O)c(C)n1-c1cccnc1` the figure was > 10 µM (inactive); with `CC(C)C(C(=O)O)N1C(=O)/C(=C/c2cccn2C)SC1=S` (centres undefined), 8.05 µM; with `CCCc1[nH]nc2c1C(c1ccc(Br)s1)C(C#N)=C(N)O2` (centres undefined), 6.56 µM.
With `O=c1c(Cl)c(NCCCO)cnn1-c1nc2ccccc2[nH]1` the figure was 7.65 µM.
Take `O=C1C=CCC(/C=C/c2ccccc2)O1` (centres undefined): the EC50 was > 10 µM (inactive).
Regarding `CCc1oc2ccccc2c1C(=O)CCN1CCCCC1`, the EC50 is 8.21 µM.
The result for `CCN(CCO)C(=O)C12CCC(C)(C(=O)C1)C2(C)C` (centres undefined) reads > 10 µM (inactive); that for `Cc1ccc2nc(-c3ccc(NC(=O)CSc4ccccc4)cc3)[nH]c2c1`, > 10 µM (inactive).
For the molecule `O=C(N/N=C/c1ccccc1)c1c(O)c2ccccc2[nH]c1=O`, the EC50 is 0.58 µM.
The result for `CCCCCC1CC1C(=O)N/N=C/c1ccc(N(C)C)cc1` (centres undefined) reads > 10 µM (inactive).
With `O=C1CC(c2ccccc2)CC(O)=C1C=NCCN1CCNCC1` (centres undefined) the figure was > 10 µM (inactive); with `Fc1cccc2sc(Nc3nnc(-c4ccco4)o3)nc12`, 0.24 µM; with `COc1cccc(CSc2nc3ccccc3cc2C=O)c1`, 8.96 µM.
The result for `Cc1ccc2[nH]c3c(c2c1)CC/C(=C/c1ccccc1)C3=O` reads > 10 µM (inactive); that for `COc1ccc2c3c(cccc13)C(=O)N(O)C2=O`, 2.08 µM.
As to `Cc1ccc(C)c(N2CCN(S(=O)(=O)c3c(C)noc3/C=C/N(C)C)CC2)c1`, the EC50 is > 10 µM (inactive).
In the case of `C=C(C(=O)c1ccccc1)C(C)CC(=O)c1ccccc1` (centres undefined), the EC50 was 6.42 µM.
On to `O=C(c1ccccc1)C(CN1CCCC1)c1ccccc1` (centres undefined), for which the EC50 was 9.14 µM.
With `CCCCn1c(NS(=O)(=O)c2ccc(C)cc2)c(C(=O)OCC)c2nc3ccccc3nc21` the figure was > 10 µM (inactive); with `O=[N+]([O-])c1c(C(Cl)Cl)nn(-c2ccccc2)c1N1CCCC1`, 7.47 µM; with `CCCC(=O)C1C(=O)CC(CC(C)SCC)CC1=O` (centres undefined), 2.33 µM.
Turning to `O=C1/C(=C\c2cccnc2)CN(Cc2ccccc2)C/C1=C\c1cccnc1`, the EC50 is 9.63 µM.
In the case of `O=C1Nc2ccccc2C12OCC1(CO2)COC2(OC1)C(=O)Nc1ccccc12` (centres undefined), the EC50 was > 10 µM (inactive).
The result for `CC1(C)CC(=O)C(C(=O)Cc2ccccc2[N+](=O)[O-])C(=O)C1` reads 4.3 µM; that for `CCOC(=O)C(=Cc1ccc(F)cc1)C(=O)OCC`, 6.7 µM; that for `COc1cc(/C=c2\sc3nc(-c4ccncc4)nn3c2=O)ccc1OC(C)=O`, > 10 µM (inactive).
The result for `CCn1c(/N=C/c2ccccc2NS(=O)(=O)c2ccc(C)cc2)nc2ccccc21` reads 3.3 µM; that for `Cc1oc2c(c(=O)c1C)C(=O)CC(c1ccccc1)C2` (centres undefined), 7.82 µM; that for `O=C(NC(=S)NNC(=O)c1ccccc1O)c1ccco1`, 6.02 µM.
On to `CCc1ccc(CC2S/C(=C(\C#N)C(C)=O)NC2=O)cc1` (centres undefined), for which the EC50 is > 10 µM (inactive).
With `CCOC(=O)COc1ccccc1/C=C\[N+](=O)[O-]` the figure was 1.79 µM.
`CCn1c(=O)c2ccccc2n2c(SCC(=O)N3CCCc4ccccc43)nnc12`: the EC50 is > 10 µM (inactive).
With `C/C(=N\NC(=O)c1cccnc1)c1c(O)cc(C)oc1=O` the figure was > 10 µM (inactive); with `Cc1c(NC(=O)C(=O)/C=C(/O)c2ccccc2)c(=O)n(-c2ccccc2)n1C`, 4.95 µM; with `O=C1c2ccccc2C(Nc2ccc3c(c2)OCCO3)N1c1ccccn1` (centres undefined), > 10 µM (inactive).
The result for `COC(=O)C(=O)/C=C(\O)c1ccc(C)cc1` reads 5.88 µM; that for `O=c1c2ccccc2nc(-c2cccc(Cl)c2)n1O`, less than 0.078 µM.
With `O=C(c1c[nH]c(C(=O)C(Cl)(Cl)Cl)c1)c1ccccc1Cl` the figure was 8.53 µM.
As to `CCCCn1c(/N=C/c2ccccc2NS(=O)(=O)c2ccc(C)cc2)nc2ccccc21`, the EC50 is 3.53 µM.
As for `O=C1NCC2=C1C(c1ccc(Br)cc1)Nc1ccccc1N2` (centres undefined), the EC50 was 6.26 µM.
With `Cc1ccc2nc(N3C(=O)C(O)=C(C(=O)c4ccco4)C3c3cccs3)sc2c1` (centres undefined), the EC50 is 6.68 µM.
With `CCCC(=Nc1ccccc1)C1=C(O)C(C(=O)OC)C(C)(C)CC1=O` (centres undefined) the figure was 5.99 µM.
With `CC(=O)Nc1ccc(C(=O)CSc2nnc(-c3ccc(O)cc3)n2CC2CCCO2)cc1` (centres undefined), the EC50 is > 10 µM (inactive).
As for `C=CCN(CC=C)c1nc2ccccc2nc1C(C#N)C(=O)OC(C)C` (centres undefined), the EC50 was > 10 µM (inactive).
The result for `COC(=O)CC1=NN(c2ccccc2)C(=O)/C1=C\c1ccc(OC)cc1` reads > 10 µM (inactive).
Consider `O=c1c2ccccc2sn1-c1ccccc1`, for which the EC50 is > 10 µM (inactive).
As to `CCc1nnc(NC(=O)c2cccc(S(=O)(=O)N(C)c3ccccc3)c2)s1`, the EC50 is > 10 µM (inactive).
The result for `COc1ccc(CN2CCN(C(=O)COc3cccc(C)c3)CC2)c(OC)c1` reads > 10 µM (inactive).
For `O=C(NNC1=Nc2cccc3cccc1c23)c1ccccc1Br`, the EC50 is > 10 µM (inactive).
`CCC(C)OC(=O)C1C(c2ccccc2)C(C(=O)O)C1c1ccccc1` (centres undefined): the 50% effective concentration (EC50) was 8.26 µM.
With `CCn1c(/C=N/c2nc3ccccc3n2C)nc2ccccc21` the figure was > 10 µM (inactive); with `Cc1ccc(OCC(=O)c2c(O)c3ccccc3oc2=O)cc1C`, 8.97 µM; with `Cc1ccc(/C=C/C(=O)C2C(=O)c3ccccc3C2=O)cc1`, 8.56 µM.
In the case of `CCCCSc1[nH]c(=O)c(C(=O)OCC)cc1C#N`, the EC50 was 6.45 µM.
With `O=C(Nc1nc2ccccc2n1CCN1CCOCC1)c1cn(-c2ccccc2)nc1-c1ccccc1` the figure was > 10 µM (inactive); with `Cc1ccccc1NC(=O)c1ccccc1`, > 10 µM (inactive); with `Cc1ccnc(-n2c(C)cc(/C=C3\C(=O)NC(=S)N(C)C3=O)c2C)c1`, > 10 µM (inactive).
The result for `Cc1ccc(N(C(=O)CS(=O)CC(=O)Nc2ccc(F)cc2)C(C(=O)NC2CCCCC2)c2ccco2)cc1` (centres undefined) reads > 10 µM (inactive).
With `N#Cc1c(-c2ccccc2)c(-c2ccccc2)nn(CC(=O)NNC(=O)Nc2ccccc2)c1=O` the figure was > 10 µM (inactive); with `COc1cc(/C=C/C(=O)C2C(=O)C=C(C)OC2=O)cc(OC)c1O` (centres undefined), 6.69 µM.
Regarding `CN1CCN(C(=S)Nc2cc([N+](=O)[O-])ccc2Cl)CC1`, the EC50 was > 10 µM (inactive).
Take `CCCC(=Nc1ccccc1OC)C1=C(O)CC(c2ccccc2)CC1=O` (centres undefined): the EC50 is 3.21 µM.
For the molecule `Cc1ccc(-c2nc3ccc(Cl)cc3n2OC(=O)N(C)C)cc1`, the EC50 was > 10 µM (inactive).
Turning to `COc1ccc(NCc2nc3ccccc3n2CCOc2ccccc2)cc1`, the EC50 was 5.29 µM.
With `O=C1C=CC2C(c3ccc4c(c3)OCO4)CC1N2Cc1ccccc1` (centres undefined) the figure was 6.04 µM.

For the origin of these results see PubChem BioAssay AID809 (SRMLSC, 2007).
